{"data": "Measured values gathered from unrelated publications", "target": "Mitogen-activated protein kinase 9 (MAPK9, Homo sapiens, UniProt P45984)", "note": "Protocols differ between the studies behind these lines."}
{"SMILES": "CCC(=O)N[C@@H]1CC[C@H](C(=O)N(C)c2ccc(-c3nc4ccccc4o3)cc2)C1", "observed": "cell-free assay", "method": "competition with immobilised ligand", "concentration": "1 µM", "remaining binding [%]": 98}
{"SMILES": "CN(C)c1nccc(-c2cnc3ncccn23)n1", "observed": "binding", "concentration": "1 µM", "remaining binding [%]": 60}
{"SMILES": "CNC(=O)[C@@H]1CC[C@@H](n2c(-c3ccc4cnccc4c3)nc3ccc(C(=O)NCc4cccc(C(N)=O)c4)cc32)C1", "observed": "binding", "method": "competition with immobilised ligand", "concentration": "1 µM", "remaining binding [%]": 67}
{"SMILES": "COc1ncc2cc3ccccc3nc2c1C#N", "observed": "cell-free assay", "method": "competition with immobilised ligand", "concentration": "5 µM", "remaining binding [%]": 100}
{"SMILES": "CCOCCn1cc(C(=O)Nc2ccc(-n3nc(-c4cccnc4)cc3C(F)(F)F)cn2)ccc1=O", "observed": "cell-free assay", "method": "competition with immobilised ligand", "concentration": "1 µM", "remaining binding [%]": 97}
{"SMILES": "CC(C)(C)c1ccc(-c2nc(CBr)nn2-c2cccc(O)c2)cc1", "observed": "cell-free assay", "method": "competition with immobilised ligand", "concentration": "10 µM", "remaining binding [%]": 46}
{"SMILES": "C[C@@H]1CN(c2ccc3ncc(-c4ccc5[nH]nc(C6CC6)c5c4)n3n2)C[C@H](C)O1", "observed": "binding", "method": "competition with immobilised ligand", "concentration": "0.5 µM", "remaining binding [%]": 50}
{"SMILES": "COc1cnc(Nc2cccc(S(N)(=O)=O)c2)nc1N1CCN(c2ccccc2)C(=O)C1", "observed": "binding", "method": "competition with immobilised ligand", "concentration": "1 µM", "remaining binding [%]": 69}
{"SMILES": "N[C@@H]1CCN(c2nccc(-c3cnn4ncccc34)n2)C1", "observed": "binding", "concentration": "1 µM", "remaining binding [%]": 100}
{"SMILES": "CNCc1ccccc1-c1csc([C@H](C)Nc2nc(C)nc3cc(OC)c(OC)cc23)c1", "observed": "cell-free assay", "method": "competition with immobilised ligand", "concentration": "1 µM", "remaining binding [%]": 71}
{"SMILES": "O=C(c1ccc(Nc2ncc(Cl)c(-c3ccc(Cl)s3)n2)cc1)N1CCC(N2CCCC2)CC1", "observed": "binding", "method": "competition with immobilised ligand", "concentration": "1 µM", "remaining binding [%]": 1.1}
{"SMILES": "CCN1CCN(Cc2ccc(C(=O)Nc3ccc(C)c(Oc4ccc5c(c4)CC(=O)N5)c3)cc2C(F)(F)F)CC1", "observed": "binding", "method": "competition with immobilised ligand", "concentration": "1 µM", "remaining binding [%]": 29}
{"SMILES": "O=C(NCC1CCOCC1)c1n[nH]cc1NC(=O)c1c(F)cccc1F", "observed": "binding", "method": "competition with immobilised ligand", "concentration": "1 µM", "remaining binding [%]": 57}
{"SMILES": "Nc1ncc2c(n1)-c1c([nH]c3ccc(C#CC4CC4)cc13)CCCC2", "observed": "binding", "method": "competition with immobilised ligand", "concentration": "1 µM", "remaining binding [%]": 81}
{"SMILES": "O=C(c1ccc(Nc2nccc(-c3cc4ccccc4s3)n2)cc1)N1CCC(N2CCCC2)CC1", "observed": "binding", "method": "competition with immobilised ligand", "concentration": "1 µM", "remaining binding [%]": 33}
{"SMILES": "C[C@@H]1CCN(c2nccc(-c3cnn4ncccc34)n2)C1", "observed": "binding", "concentration": "1 µM", "remaining binding [%]": 64}
{"SMILES": "COc1ccc2cc(OCC3(C(=O)O)CN(C(=O)c4ccc(F)cc4)C3)ccc2c1", "observed": "cell-free assay", "method": "competition with immobilised ligand", "concentration": "1 µM", "remaining binding [%]": 100}
{"SMILES": "O=C(NCCCN1CCOCC1)c1ccc(Nc2ncc(Cl)c(-c3ccc(Cl)s3)n2)cc1", "observed": "binding", "method": "competition with immobilised ligand", "concentration": "1 µM", "remaining binding [%]": 11}
{"SMILES": "CN(C)c1nccc(-c2cnn3ncccc23)n1", "observed": "binding", "concentration": "1 µM", "remaining binding [%]": 55}
{"SMILES": "COc1cccc(CNC(=O)c2nc3scc(COCc4ccc(C(=O)O)cc4)c3c(=O)[nH]2)c1", "observed": "cell-free assay", "method": "competition with immobilised ligand", "concentration": "1 µM", "remaining binding [%]": 97.1}
{"SMILES": "CC1CCCN1c1nccc(-c2cnn3ncccc23)n1 (stereo not drawn)", "observed": "binding", "concentration": "1 µM", "remaining binding [%]": 100}
{"SMILES": "CC1=C(C#N)C(c2ccc3c(c2)c(NC(=O)c2ccccc2C)nn3C)C(C#N)=C(C)N1", "observed": "cell-free assay", "method": "competition with immobilised ligand", "concentration": "1 µM", "remaining binding [%]": 73}
{"SMILES": "CN(c1nccc(-c2cnn3ncccc23)n1)C1CC1", "observed": "binding", "concentration": "1 µM", "remaining binding [%]": 100}
{"SMILES": "NS(=O)(=O)c1cc(NC(=O)C2(c3ccccc3Cl)CC2)ccc1Oc1cccc(Cl)c1", "observed": "cell-free assay", "method": "competition with immobilised ligand", "concentration": "1 µM", "remaining binding [%]": 100}
